Assay: Toxicity liver stage against HepG2, at 10uM
Assay type: cell-based
Design: test concentration 10 uM, cell line HepG2-A16-CD81EGFP
Settings: human, HepG2-A16-CD81EGFP cells; read-out: INHIBITION
Procedure, shortened: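 Uninfected HepG2-A16-CD81EGFP cells, 3 × 10^3 per well, 1536-well, plated on prespotted compound at 10 μM final, parasite-free screening media added to match infected plates; puromycin 10 μM positive, DMSO 0.5% negative; run in parallel with 48 h PbLuc assay at 37 °C, 5% CO2; viability by CellTiter-Glo luminescence, normalized to controls.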

| SMILES | cytotoxicity at 10 µM |
| --- | --- |
| CN1C(=O)CO[C@H](c2ccc(NC(=O)Nc3ccccc3)cc2)[C@H]1CO | -1.63% |
| CO[C@H]1COCCN(Cc2c[nH]c3ccccc23)C1 | 4.65% |
| CCC(=O)Nc1ccccc1Sc1nc(Br)nn1C | 3.28% |
| O=C(NCCOCCO)c1cccnc1Oc1ccc(Cl)cc1 | 1.38% |
| COc1ccccc1CN1CC(O)CN(C(=O)OCC(C)C)CC1=O (configuration not stated) | -6.19% |
| COc1ccc(S(=O)(=O)NCCC(O)c2ccccc2)c(C)c1 (configuration not stated) | 0.174% |
| O=C(c1ccc[nH]1)N1Cc2nccn2CC(COc2cccnc2)C1 (configuration not stated) | 18.1% |
| O=C(c1cccc(F)c1)N1CCc2ncc(Cn3cccn3)n2CC1 | 2.05% |
| O=C(NC1CC1)[C@@H]1CCO[C@@H]2CCN(C3CCCC3)C[C@H]21 | 13.3% |
| CC(=O)N1CCCC2(CN(Cc3ccccc3C(F)(F)F)CCO2)C1 (configuration not stated) | 7.28% |
| CCOCC1CN(C(=O)c2ccco2)Cc2nn(C)cc21 (configuration not stated) | 3.86% |
| COc1ccc(C2SCC(=O)Nc3ccsc32)cc1OC (configuration not stated) | -0.898% |
| CCOC(=O)N1CCN(c2nc(N3CCCC3)c3ccccc3n2)CC1 | -5.31% |
| COc1ccc(-c2c(C)nn3c(=N)c(C#N)n[nH]c23)cc1 | -8.26% |
| Cc1cc(SCC(N)=O)nc(-c2cccc(F)c2)n1 | -1.9% |
| O=C1CSC(c2cccs2)c2cnn(C3CCCC3)c2N1 (configuration not stated) | 5.99% |
| CS(=O)(=O)N1CC[C@]2(C[C@@H](OCC3CCC3)CO2)C1 | -6.66% |
| Cn1cc(-c2ncnc3c2CCN(C(=O)N2CCOCC2)CC3)cn1 | -11.3% |
| CC(C)N(C)C(=O)C1=NOC2(CCN(C(=O)c3ccncc3)C2)C1 (configuration not stated) | -0.237% |
| Cc1nc(N2CCOCC2)nc2c1CCN(C(=O)NC1CCCC1)CC2 | 3.41% |
| CCn1cc(C(=O)NCc2ccc3c(c2)OCO3)c(C)n1 | 9.9% |
| Cc1ccc(Cn2nc(C)c3c(C(=O)O)c(Cl)c(C)nc32)cc1 | 5.53% |
| COCCCNc1cc(C)nn2cnnc12 | 6% |

| SMILES | cytotoxicity at 10 µM |
| --- | --- |
| Cc1nn(C)c2c(=O)n(C(C)C)c(NCC3CCCO3)nc12 (configuration not stated) | 13.9% |
| O=C(c1ccc(-c2ccc(O)nc2)s1)N1CCSCC1 | 3.96% |
| CN1CCN(C(=O)CCn2ncc3ccccc32)CC(C(N)=O)C1 (configuration not stated) | 4.33% |
| Cc1cc2c(=O)n(CC(=O)N3CCn4cccc4C3C(C)C)cnc2s1 (configuration not stated) | 3.77% |
| COCC(=O)NCc1cnc(C)nc1-c1cn(C)c2ccc(OC)cc12 | 11.9% |
| COCCNc1ncc(-c2cccc(OC)c2)c(-c2nccn2C)n1 | 7.49% |
| CNc1cnc(CC2COCCN(Cc3cccc(C)n3)C2)cn1 (configuration not stated) | 8% |
| CNC(=O)C1CN(C(C)C)CCN1c1nc(C)cc(C)n1 (configuration not stated) | -10.4% |
| c1ccc(CN2CCCC[C@H]3CN(c4ncccn4)C[C@H]32)cc1 | -3.81% |
| CCn1cc(CNCC(c2ccc(Cl)cc2)n2cccn2)cn1 (configuration not stated) | 6.67% |
| CCOC(=O)CCCc1ccc2c(c1)CC(=O)N2 | 1.23% |
| CN1CCC(N(Cc2ccccc2)C(=O)c2ccn3ccnc3c2)CC1 | 5.63% |
| O=C(Nc1ccc(-c2csnn2)cc1)N1CCN2CCCCC2C1 (configuration not stated) | -7.23% |
| CC1COc2ccccc2N1C(=O)CCc1cscn1 (configuration not stated) | 1.88% |
| CN(Cc1cc2ccccc2o1)S(C)(=O)=O | 1.66% |
| CCS(=O)(=O)Cc1csc(-c2ccc(S(C)(=O)=O)cc2)n1 | 8.8% |
| CC1CN(C(=O)C2(c3cccc(F)c3)CCOCC2)CCO1 (configuration not stated) | 4.89% |
| COc1ccc2c(c1)CCCN2C(=O)CN1CCOC(CN(C)C)C1 (configuration not stated) | -2.93% |
| CCCc1cc(C(=O)NCCCC(=O)N2Cc3ccccc3C2)[nH]n1 | 8.81% |
| CCc1cc(CNC(=O)N(C2CC2)C(C)c2ccco2)on1 (configuration not stated) | -0.335% |
| O=C(CCSc1ccccc1)NCCn1nc2ccccn2c1=O | -6.09% |
| O=C(NCc1ccccn1)NCC(c1ccco1)N1CCCC1 (configuration not stated) | -2.56% |
| O=C1OCCN1CCS(=O)(=O)c1cccc(Cl)c1 | -0.82% |

| SMILES | cytotoxicity at 10 µM |
| --- | --- |
| CCOc1cccc(COC(=O)c2cscn2)n1 | -0.262% |
| N#Cc1nccnc1NC1CCN(c2ccccc2Br)C1 (configuration not stated) | 3.92% |
| Cc1nc2ccccc2n(Cc2nnnn2C2CC2)c1=O | -10.3% |
| Cc1ncc(CN(C)Cn2nc(-c3ccccc3)oc2=O)s1 | -2.81% |
| C1CCN(CCOC2CCNCC2)CC1 | 6.88% |
| O=C(NCCC(=O)N1CCCC1)c1cccnc1 | 11% |
| O=S(=O)(NCc1ccc(S(=O)(=O)N2CCCC2)s1)c1cc(Cl)ccc1Cl | -43.4% |
| NC(=O)NC(CC(=O)N1CCc2sccc2C1)c1ccccc1F (configuration not stated) | 3.5% |
| Cn1ncc2c1CCCC2NCc1cccnc1 (configuration not stated) | 0.999% |
| CC(=O)N1CCCN(C(=O)NCCCNS(C)(=O)=O)CC1 | -10.3% |
| Cc1noc(COCC(=O)Nc2ncccc2Br)n1 | 2.13% |
| O=C(CC1=CCCCC1)NCCc1csc(N2CCCC2)n1 | -7.63% |
| COC(=O)[C@H](C)NC(=O)c1cc(-c2cccc(Cl)c2)no1 | -7.25% |
| CCSc1ccc(C(=O)Nc2c(C)nn(C(C)C)c2C)cn1 | -24.4% |
| CCc1nccn1C1CCCN(C(=O)c2ccc3[nH]cnc3c2)C1 (configuration not stated) | -7.66% |
| CC(CN1CCN(C)CC1)NC(=O)c1cc(Cl)c2c(c1)OCO2 (configuration not stated) | -14% |
| CCN(CC)Cc1nc2c(o1)CN(C(=O)c1ccncc1F)C2 | -109% |
| Cc1cnc(C(=O)N2CCC3(CCCN(c4nncs4)C3)C2)cn1 (configuration not stated) | -103% |
| c1cncc(CN2CCCC3(COCCN(c4cncnc4)C3)C2)c1 (configuration not stated) | -73.3% |
| CS(=O)(=O)N1CCC2(CC1)CC(CC(=O)NCC1CC1)c1ccccc12 (configuration not stated) | 7.65% |
| CCN(CCO)C[C@@H]1CN(c2cccc(C(F)(F)F)n2)C[C@@H]1CO | 0.855% |
| CCCc1cc(C(=O)N(CC)Cc2ccncc2)[nH]n1 | -6.52% |
| CSCC[C@H](N)C(=O)NCc1cc2n(n1)CCCN(C(=O)N(C)C)C2 | 9.8% |

| SMILES | cytotoxicity at 10 µM |
| --- | --- |
| CCN(CC)C(=O)C1CCCN(c2ncnc3oc(C)nc23)C1 (configuration not stated) | 1.61% |
| Cc1cccc(C(C(=O)NCc2cc(C)[nH]n2)N(C)C)c1 (configuration not stated) | -3.07% |
| O=C(O)c1cc(N2C[C@H](NC(=O)C3CCOCC3)[C@@H](C3CC3)C2)ccn1 | -4.23% |
| Cc1cc(C2CCC2)nc(N(C)CCc2ccccn2)n1 | -3.09% |
| CCCSCC(=O)N1CCCC2(CCC(=O)N(CCc3c[nH]cn3)C2)C1 (configuration not stated) | -0.0682% |
| CC(Oc1ccc2c(c1)OCO2)C(=O)N1CCC(c2ncc[nH]2)CC1 (configuration not stated) | -2.58% |
| Cc1nn(C)c2nc(N(Cc3ccccn3)CC3CCCO3)sc12 (configuration not stated) | -1.01% |
| Cc1n[nH]c(C)c1Sc1ccccc1NC(=O)CN1CCCC1 | -8.7% |
| Cc1cc2nc(C(C)C)cc(NCc3ccncc3)n2n1 | 2.63% |
| Cc1nc[nH]c1C(=O)N1CCCC2(CN(C)C(=O)O2)C1 (configuration not stated) | 1.2% |
| COc1cccc(CCC2CCCN(C(=O)C3=NN(C)C(=O)CC3)C2)c1 (configuration not stated) | -2.06% |
| CC(=O)c1cc(CC(=O)NCc2c(F)cccc2F)cs1 | -8.51% |
| CCCN(C)C(=O)c1ccc2c(c1)[nH]c(=O)n2CCOCC | -30.6% |
| Cc1ccc(OC2(C(=O)O)CCN(C(=O)c3ccc(F)cc3)CC2)cn1 | -18.1% |
| O=C(N[C@@H]1CCNC[C@H]1O)c1ccc(F)c(Cl)c1 | -11.1% |
| COCCOc1ccc(Cl)c(C(=O)N2CCN(CCO)CC2)n1 | -4.33% |
| Cc1noc(CN(C)C2CCCN(Cc3noc(C4CC4)n3)C2)n1 (configuration not stated) | -2.19% |
| CCN1CCOC(CNCc2ccc(OCc3ccccn3)cc2)C1 (configuration not stated) | -7.83% |
| O=C(N1CCCC(n2cncn2)C1)C1(c2ccc(Cl)cc2)CCC1 (configuration not stated) | -2.11% |
| O=C(NCC1CCOC1)Nc1ccc(Oc2ccc(F)cc2)nc1 (configuration not stated) | -13.7% |
| O=C(CCc1ccc(-c2ccccc2)[nH]1)N1CCCC(n2ccnc2)C1 (configuration not stated) | -15.7% |
| COc1ccccc1OCCNC(=O)N1CCC(n2cncn2)CC1 | 1.67% |
| CCOc1cccc2c1OCC(C(=O)NS(=O)(=O)c1cncc(Br)c1)=C2 | -0.713% |

| SMILES | cytotoxicity at 10 µM |
| --- | --- |
| CC(=O)N(Cc1ncc(C)o1)C1CCN(Cc2ccon2)C1 (configuration not stated) | -9.03% |
| CCCc1n[nH]c(C2CN(C(=O)c3cc(F)ccc3OC)CCO2)n1 (configuration not stated) | -5.58% |
| CC(=O)N(Cc1ncc(C(C)C)o1)C1CCN(Cc2nccn2C)C1 (configuration not stated) | -3.81% |
| Cc1nc(C)n(CC2CCCN(Cc3cccc(C#N)c3)C2)n1 (configuration not stated) | -16% |
| CC(C)c1noc(CCC(=O)NCC2CCOC2)n1 (configuration not stated) | 4.57% |
| Cc1cnc(CN(C)C2CCN(Cc3ccccc3C#N)C2)o1 (configuration not stated) | 1.08% |
| COCCc1noc(CN2CCCC2c2c(C)nn(C)c2C)n1 (configuration not stated) | -5.73% |
| FC(F)(F)Cn1ccnc1CN1CCOC(Cn2cccn2)C1 (configuration not stated) | 0.0962% |
| Cc1nn(C)c(Cl)c1C1CCCN1CC(=O)NCc1ccccn1 (configuration not stated) | -2.07% |
| Cc1ccc(-c2ncc(C(=O)NCCNc3ncccn3)s2)c(C)c1 | -9.12% |
| Cc1cnn(CC2CN(Cc3nc(-c4ccoc4)no3)CCO2)c1 (configuration not stated) | -9.63% |
| CC(C)c1nnc(NC(=O)NCc2ccc(CO)c(F)c2)s1 | 6.54% |
| Cc1ccoc1C(=O)N1Cc2c(CN3CCCCC3)nn(C)c2C1 | -1.16% |
| CN(C)C(=O)CO[C@H]1CN(Cc2ccccc2)[C@@H]2CCCO[C@H]12 | -8.1% |
| c1cncc(N2CCCC3(CCN(CC4CCCO4)CC3)C2)c1 (configuration not stated) | 5.15% |
| CCCC(=O)N1CCOC2(COCCN(CC(=O)NC)C2)C1 (configuration not stated) | -3.58% |
| COc1cccc(-c2n[nH]cc2CNC2CCN(C3CC3)CC2)c1 | -3.78% |
| Cc1ccc(CN2Cc3c(C(=O)N4CCN(C)CC4)nn(C)c3C2)s1 | -6.77% |
| COc1cccc(-n2cc3[nH]c(=O)[nH]n3c2=O)c1 | -6.47% |
| COCCC(=O)NCC1CCC(C(c2ccccn2)N(C)C)CC1 (configuration not stated) | 11.5% |

— ChEMBL document CHEMBL4513216, “Probing the Open Global Health Chemical Diversity Library for Multistage-Active Starting Points for Next-Generation Antimalarials” (ACS Infect Dis, 2020)
